# S100A4 MyoIIA – inhibitors of human S100A4 binding to myosin IIA peptide; P26447; S100A4/TAMRA-MyoIIA peptide fluorescence polarization; inhibition, % at 10.7 µM; 0.14% of 360,000 active;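 active = mean inhibition of at least 70% across replicates, with every replicate also reaching that level; inconclusive = mean inhibition reaches 70% but some replicates fall short; inactive = mean inhibition below 70%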
# Target sequence (P26447 whole entry, looked up): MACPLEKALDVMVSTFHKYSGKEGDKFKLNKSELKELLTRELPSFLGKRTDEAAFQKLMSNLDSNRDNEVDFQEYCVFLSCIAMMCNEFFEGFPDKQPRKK
#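 Test system – S100A4 monomer (human) · Compound – single-point compound testing · Schedule – 5 min incubation before reading · Probe or stimulus – TAMRA-labelled myosin IIA heavy-chain peptide probe, 5 nM · Benchmarks – neutral control DMSO, positive control TFP · Medium – Calcium-containing HEPES buffer, pH 7.2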
# miR-122 sensor – inhibitors of miR-122 in Huh7 cells | Huh7 miR-122 Renilla luciferase sensor, 48 h; neutral wells = 0, positive control = 100 | activation (reporter increase), % at 12.5 µM | 0.3% of 340,000 active;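 active = mean replicate activation score at least 90 and every replicate individually at or above 90; inconclusive = only one of the two criteria met; inactive = neither criterion met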;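 also: higher luciferase means less miR-122 activity so hits act as miR-122 inhibitors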
# FN deposit inh – fibronectin deposition inhibition. AH1F fibroblasts, Alexa488-fibronectin deposition fluorescence, overnight. 0.086% of 350,000 active. AID 743247. inhibition, % at 12.6 µM;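 active = mean inhibition across replicates of 30% or more, regardless of how many single replicates reach that level; inconclusive = mean under 30% yet at least half of replicates reach 30%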;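 also: positive control wells lacked labelled fibronectin entirely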
#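 Material: AH1F fibroblasts assembling fluorescent fibronectin matrix; amount: 10000 AH1F cells/well; medium: DMEM, 2% serum; reagent: Alexa488-fibronectin, 24 nM final in well; dosing: single compound dose, delivered by pin transfer; incubation: 1 h adhesion, overnight exposure; detection: fluorescence after three HBSS washes, excitation 485 nm, emission 525 nm; measure: fibronectin deposition inhibition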
# Vif inh – inhibitors of HIV Vif. HEK293T cells, Vif self-association by quenched fluorescence, imaging, 24 h. inhibition, % at 7.49 µM. 0.35% of 340,000 active; in the data active = inhibition above about 50%, passing the limit was not always enough; inconclusive = no clear call, values can overlap the other calls; inactive = below about 31%
# Env fusion inh – HIV envelope-mediated fusion inhibition | AID 651610 | HeLa-JRFL Env/CEM21 cell fusion, luciferase | 1.1% of 360,000 active | inhibition, % at 12.3 µM;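 active = mean replicate inhibition score of at least 50 and every replicate individually at or above 50; inconclusive = only one of the two criteria met; inactive = mean below 50 and not all replicates reaching 50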;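 also: 0% = plate neutral controls and 100% = maraviroc near 300 nM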
# rRNA inh HTS – inhibits bacterial ribosomal RNA function over humanized ribosomes. E. coli WT GFP vs humanized-ribosome RFP mutants, fluorescence, 24 h; stronger effect = lower value; DMSO median 0, no signal -100. GFP signal change (wild-type ribosome), % (test concentration not listed). 1.6% of 350,000 active;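 active = significant combined selectivity score with lowered wild-type GFP, culture density cut under 30%, mutant RFP and density less affected; inactive = any of these conditions unmet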
# HepG2 cytotox – HepG2 cell cytotoxicity. shares compounds with rRNA inh HTS. HepG2 viability, ATP luminescence, 72 h. activity change, negative = cytotoxicity, unspecified at 26 µM. 30 tested, under 10 active;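 active = compounds whose fitted half-maximal signal-loss concentration is at most twice their highest valid dose; inconclusive = flat curve with 30 to 70% signal loss, or poor fit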
# AID977621 – wild-type E. coli growth inhibition versus H69 humanized strain – H69 mutant RFP, wild-type GFP, cherry-pick, dose response; shares compounds with rRNA inh HTS; fluorescence, 24 h; activity change, negative = inhibition at 50 µM; 1,900 tested, under 10 active;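 active = Wild-type ribosome reporter drop at least double the humanized mutant ribosome reporter drop, growth loss under a set limit; inconclusive = no clear call, values can overlap the other calls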;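 also: wild-type GFP and H69 mutant RFP strains grown together 50/50 in each well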
# AID977628 – E. coli growth inhibition, wild-type GFP versus h24 humanized RFP strain, dose response, h24 mutant RFP vs wild-type GFP, cherry-pick; AID 977628; 1,900 tested, under 10 active; E. coli WT GFP strain growth, fluorescence, 24 h; shares compounds with rRNA inh HTS; activity change, negative = inhibition at 50 µM;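 active = compound lowering the normal-ribosome reporter at least twice as much as the humanized-ribosome reporter, growth loss under a set limit; inconclusive = no clear call, values can overlap the other calls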;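 also: wild-type GFP and h24 humanized RFP strains co-cultured 1 to 1 per well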
# * marks the source's active call; other numbers are inactive results; ? = inconclusive; / = not tested or not shown; ! = a repeat was not active; [ ] = dose if it differs, or a comment. Hits are enriched below; roughly 2.6% of the tested compounds scored in any of these assays.
SMILES,S100A4 MyoIIA,miR-122 sensor,FN deposit inh,Vif inh,Env fusion inh,rRNA inh HTS,AID977621,AID977628,others
c1csc(-c2nc3nc4ccccc4nc3n2Cc2ccc3c(c2)OCO3)c1,/,1,-5,0,-41,/,/,/,
Cc1ccc(S(=O)(=O)Nc2cccnc2)cc1,/,-1,5,3,-12,/,/,/,
Cn1c(=O)c2c(-c3ccccc3)n(-c3cc([N+](=O)[O-])ccc3N)cc2n(C)c1=O,-1,-2,-13,4,-6,-14*,-26,-21,
COc1cc(CNn2c(C)n[nH]c2=S)cc(Br)c1OCc1ccc(F)cc1,5,/,-5,1,28,-29,/,/,
C[C@@H]1CN([C@@H](C)CO)C(=O)Cc2cc(NS(=O)(=O)c3cccs3)ccc2O[C@H]1CN(C)S(C)(=O)=O,19,4[16.7 µM],/,/,-7[16.7 µM],2,/,/,
C[C@@H]1CN([C@H](C)CO)C(=O)Cc2cc(NS(=O)(=O)c3cccs3)ccc2O[C@H]1CN(C)Cc1ccc(C(=O)Nc2ccccc2N)cc1,-8,/,/,/,/,-5,/,/,
C[C@@H]1CN([C@H](C)CO)C(=O)CCCn2nncc2CO[C@@H]1CN(C)Cc1ccc(Cl)c(Cl)c1,4,1[16.7 µM],12,/,-8[16.7 µM],-9,/,/,
CC1=CC(=C2C(=O)c3ccccc3C2=O)C=C(C)N1C,/,/,/,-6,/,/,/,/,
COc1ccc(C(C)(O)c2nc(-c3ccccc3)cs2)cc1 (stereo not given),-4,3,1,-1,1,-2,/,/,
CN1C(=O)c2cc(NC(=O)C3CCOCC3)ccc2OC[C@H]2O[C@@H](CC(=O)NCc3ccc4c(c3)OCO4)CC[C@@H]21,9,/,2,/,-10[16.7 µM],1,/,/,
O=C(COC(=O)CCC(=O)c1ccc(F)cc1)NCCc1ccccc1,2,-6,1,7,23,-21*,-11,/,
COCc1c(C#N)c(NCCc2ccc(F)cc2)nc(C)c1[N+](=O)[O-],6,/,-5,-5,11,-17*,-13,-12,
COc1ccc(CN(C)C[C@H]2OCCCC[C@@H](C)Oc3ccc(NC(=O)Nc4cccc5ccccc45)cc3C(=O)N([C@H](C)CO)C[C@H]2C)cc1,-2,-1[16.7 µM],/,/,-12[16.7 µM],-3,/,/,
Cc1noc(C)c1S(=O)(=O)Nc1ccc2c(c1)C(=O)N([C@H](C)CO)C[C@H](C)[C@H](CN(C)CC1CC1)OCCCC[C@H](C)O2,/,-1[16.7 µM],/,/,-21[16.7 µM],0,/,/,
O=C(NCc1cccs1)c1ccc(Cl)c(S(=O)(=O)N2CCCC2)c1,-1,30,2,-7,18,-19*,/,0.26,
C/C(=N\NC(=O)c1cccc(O)c1)c1cccc(NC(=O)c2ccc(F)cc2)c1,-3,-2,/,-5,-72,-6,/,/,
N#Cc1ccccc1OCC(=O)Nc1cccc(S(=O)(=O)N2CCCC2)c1,-3,/,-1,0,/,-9,/,/,
O=C(C[C@H]1CC[C@@H]2[C@H](COC[C@H](O)CN2CCC(F)(F)F)O1)NCc1ccc(Oc2ccccc2)cc1,/,-5[16.7 µM],-24,/,-21[16.7 µM],0,/,/,
O=S1(=O)N[C@@H](Cc2ccccc2)COc2cc(N3CCC[C@H]3CO)ccc21,-2,/,1,/,-14,-16*,/,-8.9,
O=C(Nc1c(S(=O)(=O)c2ccc(Cl)cc2)csc1Br)c1ccccc1Cl,3,4,17,-3,25,-26*,-0.53,?,
NC(=O)c1nsc(C(=O)N(c2ccc(F)cc2)C(C(=O)NCC2CCCO2)c2c[nH]c3ccccc23)c1N (stereo not given),-2,4,0,-7,13,-4,/,/,
Cc1ccc(NC(=S)N/N=C2/CCCCc3ccccc32)cc1,1,9,4,-2,-5,-4,/,/,
CCOc1ccc2oc(C(=O)NC3CCN(Cc4ccccc4)CC3)c(C)c2c1,-9,8,4,-6,12,-23*,-23,/,
CCC(C)[C@@H](CN(N=O)[C@@H](Cc1ccccc1)CN(C)N=O)N(CCc1ccccc1)N=O (stereo not given in full),/,1,/,-8,/,/,/,/,
Cc1ccc(C)c(NC(=O)CSc2nc3nc(-c4cccs4)cc(C(F)(F)F)c3c(=O)[nH]2)c1,-1,-5,-3,-14,14,-20*,/,?,HepG2 cytotox=4.1
SMILES,S100A4 MyoIIA,miR-122 sensor,FN deposit inh,Vif inh,Env fusion inh,rRNA inh HTS,AID977621,AID977628,others
CCn1c(CCCCc2n[nH]c(=S)n2CC)n[nH]c1=S,-3,/,-11,15,16,15,/,/,
CC(C)OCCCNC(=O)c1ccc(CS(=O)(=O)c2cccc(C(F)(F)F)c2)o1,-3,6,3,3,14,-19*,-13,?,
Cc1cc2nc(-c3ccc4c(c3)CCC4)ccn2n1,-1,/,-7,-8,9,-31*,/,?,
COC(=O)c1sc(C(C)(C)C)cc1CS(=O)(=O)c1ccc(Cl)cc1,7,/,10,-7,9,-31*,1.6,-3.8,
C[C@H](CO)N1C[C@H](C)[C@H](CN(C)C(=O)CCCN(C)C)OCCCC[C@H](C)Oc2ccc(NC(=O)Nc3cccc4ccccc34)cc2C1=O,24,2[16.7 µM],/,/,-20[16.7 µM],-1,-7.2,?,
CCOC(=O)Cc1nnc(NC(=O)CSc2nc3ccccc3[nH]2)s1,1,/,-3,-7,-49,-17*,/,-16,
Fc1ccc(-c2nc3ccc(Cl)cn3c2Cc2cccc(Cl)c2)cc1,1,4,-6,/,0,-21*,8.2,-17,
O=C(Nc1ccccc1F)N1CCCCN2[C@H](C1)[C@@H](c1ccc(C#Cc3cccnc3)cc1)[C@@H]2CO,-4,-1[16.7 µM],/,/,/,-17,/,/,
O=[N+]([O-])c1ccc2c(c1)S(=O)c1ccccc1-2 (stereo not given),-1,-1,-1,7,-4,-23*,-25,-14,
O=c1c(C/C=C/c2ccccc2)c(O)ccn1Cc1ccc(Cl)cc1Cl,0,/,0,5,4,-19,/,/,
C/C=C/c1ccc2c(c1)O[C@@H](CN(C)C(=O)c1cnccn1)[C@H](C)CN([C@@H](C)CO)S2(=O)=O,5,1[16.7 µM],-2,/,-10[16.7 µM],-2,/,/,
CC(C)c1cc(C(N)=O)c(NC(=O)C2CCC2)s1,-4,/,/,-4,/,-24*,?,/,

# From PubChem
